Test results published in ChEMBL document CHEMBL1157617, “A new class of naphthalimide-based antitumor agents that inhibit topoisomerase II and induce lysosomal membrane permeabilization and apoptosis” (J Med Chem, 2010).
Calls of active or inactive are those of the source. The calls are words filed in the database; no cut-off is given here.

Tested on: HeLa
Assay: Induction of lysosomal membrane permeabilization in human HeLa cells assessed as acridine orange red fluorescence at 6 uM after 24 hrs by flow cytometry
Assay type: functional
Details: not given
In short: (§1)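 Each compound was tested at three concentrations on HeLa cells for 24 h. Adherent and floating cells were pooled and stained with 20 μg/mL acridine orange for 2 min at room temperature. Lysosomal rupture was scored by flow cytometry as percentage of cells with AO red fluorescence.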

Row | Structure (SMILES) | Activity [%]
1 | CCCCCCCCCCCCN1C(=O)c2cccc3c(NCCN4CCN(C)CC4)ccc(c23)C1=O | 92.83
2 | CCCCCCCCN1C(=O)c2cccc3c(NCCNCCN(C)C)ccc(c23)C1=O | 85.74
3 | CCCCCCCCCCCCNc1ccc2c3c(cccc13)C(=O)N(CCCNCCN(C)C)C2=O | 44.64

Tested on: HeLa
Assay: Induction of lysosomal membrane permeabilization in human HeLa cells assessed as acridine orange red fluorescence at 4 uM after 24 hrs by flow cytometry
Assay type: functional
Details: not given
In short: as §1

Row | Structure (SMILES) | Activity [%]
4 | CCCCCCCCN1C(=O)c2cccc3c(NCCN4CCN(C)CC4)ccc(c23)C1=O | 93.04
5 | CCCCCCCCCCCCN1C(=O)c2cccc3c(NCCN4CCN(C)CC4)ccc(c23)C1=O | 95.81
6 | CCCCCCCCN1C(=O)c2cccc3c(NCCNCCN(C)C)ccc(c23)C1=O | 90.98
7 | CCCCCCCCCCCCNc1ccc2c3c(cccc13)C(=O)N(CCCNCCN(C)C)C2=O | 82.37

Tested on: HeLa
Assay: Cytotoxicity against human HeLa cells after 24 hrs by MTT assay
Details: not given

Row | Structure (SMILES) | IC50 [µM]
8 | CCCCCCCCN1C(=O)c2cccc3c(NCCN4CCN(C)CC4)ccc(c23)C1=O | 7.9
9 | CCCCCCCCCCCCN1C(=O)c2cccc3c(NCCN4CCN(C)CC4)ccc(c23)C1=O | 5.45
10 | CCCCCCCCN1C(=O)c2cccc3c(NCCNCCN(C)C)ccc(c23)C1=O | 4.5
11 | CCCCCCCCCCCCNc1ccc2c3c(cccc13)C(=O)N(CCCNCCN(C)C)C2=O | 4.71

Tested on: not listed separately
Assay: Cytotoxicity against human LS 174T cells after 24 hrs by MTT assay
Details: LS174T

Row | Structure (SMILES) | IC50 [µM]
12 | CCCCCCCCN1C(=O)c2cccc3c(NCCN4CCN(C)CC4)ccc(c23)C1=O | 17.9
13 | CCCCCCCCCCCCN1C(=O)c2cccc3c(NCCN4CCN(C)CC4)ccc(c23)C1=O | 12.7
14 | CCCCCCCCN1C(=O)c2cccc3c(NCCNCCN(C)C)ccc(c23)C1=O | 9.27
15 | CCCCCCCCCCCCNc1ccc2c3c(cccc13)C(=O)N(CCCNCCN(C)C)C2=O | 9.43

Tested on: Calf thymus DNA
Assay: Binding affinity to calf thymus DNA by fluorescent spectra analysis
Assay type: nucleic-acid assay
Details: Bos taurus
In short: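 Compounds at 10, 20, 30 and 50 μM in 20 mM Tris-HCl pH 7.4, with or without 100 μM CT DNA (no-DNA samples as control). Incubated 1 day in the dark at 25 °C. Fluorescence wavelength and intensity read at 25 °C. Scatchard binding constant calculated.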

Row | Structure (SMILES) | Activity
16 | CCCCCCCCN1C(=O)c2cccc3c(NCCNCCN(C)C)ccc(c23)C1=O | inactive

Tested on: HeLa
Assay: Induction of cytochrome c release into cytosol in human HeLa cells at IC50 concentration after 24 hrs by FITC/Hoechst soluble immunocytochemical staining
Assay type: functional, cell-based
Details: not given
In short: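 HeLa cells were treated 24 h at compound-specific concentrations, then fixed in 10% formaldehyde, permeabilized in 90% methanol and blocked with milk. Staining was rabbit anti-cytochrome c (1:500) then FITC goat anti-rabbit IgG (1:100), 1 h each at room temperature, with 2 μg/mL Hoechst 33258 as counterstain. Cytosolic green signal was imaged by confocal microscopy.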

Row | Structure (SMILES) | Activity
17 | CCCCCCCCN1C(=O)c2cccc3c(NCCN4CCN(C)CC4)ccc(c23)C1=O | Active
18 | CCCCCCCCCCCCN1C(=O)c2cccc3c(NCCN4CCN(C)CC4)ccc(c23)C1=O | Active
19 | CCCCCCCCN1C(=O)c2cccc3c(NCCNCCN(C)C)ccc(c23)C1=O | Active
20 | CCCCCCCCCCCCNc1ccc2c3c(cccc13)C(=O)N(CCCNCCN(C)C)C2=O | Active

Tested on: HeLa
Assay: Induction of apoptosis in human HeLa cells assessed as viable cells at IC50 concentration after 24 hrs using annexin V/propidium iodide staining by flow cytometry
Assay type: functional
Details: not given
In short: (§2)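 HeLa cells, seeded at 1 × 10^6 per well, were treated for 24 h at a fixed concentration set per compound. Cells were washed in cold PBS and resuspended in binding buffer. Staining was annexin V-FITC at 4 °C in the dark for 15 min, then PI for 5 min. Quadrants were read by flow cytometry: live, early apoptotic, late apoptotic, damaged. Run three times.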

Row | Structure (SMILES) | Activity [%]
21 | CCCCCCCCCCCCNc1ccc2c3c(cccc13)C(=O)N(CCCNCCN(C)C)C2=O | 1.05

Tested on: HeLa
Assay: Induction of lysosomal membrane permeabilization in human HeLa cells assessed as acridine orange red fluorescence at 2 uM after 24 hrs by flow cytometry
Assay type: functional
Details: not given
In short: as §1

Row | Structure (SMILES) | Activity [%]
22 | CCCCCCCCCCCCN1C(=O)c2cccc3c(NCCN4CCN(C)CC4)ccc(c23)C1=O | 97.39
23 | CCCCCCCCN1C(=O)c2cccc3c(NCCNCCN(C)C)ccc(c23)C1=O | 92.29
24 | CCCCCCCCCCCCNc1ccc2c3c(cccc13)C(=O)N(CCCNCCN(C)C)C2=O | 85.49

Tested on: HeLa
Assay: Induction of apoptosis in human HeLa cells assessed as early apoptotic cells at IC50 concentration after 24 hrs using annexin V/propidium iodide staining by flow cytometry
Assay type: functional
Details: not given
In short: as §2

Row | Structure (SMILES) | Activity [%]
25 | CCCCCCCCCCCCN1C(=O)c2cccc3c(NCCN4CCN(C)CC4)ccc(c23)C1=O | 86.98
26 | CCCCCCCCN1C(=O)c2cccc3c(NCCNCCN(C)C)ccc(c23)C1=O | 90.07

Tested on: Calf thymus DNA
Assay: Binding affinity to calf thymus DNA assessed as circular dichroism by CD spectroscopy
Assay type: nucleic-acid assay
Details: Bos taurus
In short: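 CT DNA (100 μM) with drug (20 μM) in 20 mM Tris-HCl pH 7.4. DNA concentration set by UV absorbance, A260/A280 above 1.8. CD spectrum recorded 200-400 nm in a 1 cm cell after shaking, thermal equilibration and buffer subtraction. Analysed over 230-300 nm.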

Row | Structure (SMILES) | Activity
27 | CCCCCCCCN1C(=O)c2cccc3c(NCCN4CCN(C)CC4)ccc(c23)C1=O | inactive
28 | CCCCCCCCCCCCN1C(=O)c2cccc3c(NCCN4CCN(C)CC4)ccc(c23)C1=O | inactive
29 | CCCCCCCCN1C(=O)c2cccc3c(NCCNCCN(C)C)ccc(c23)C1=O | inactive
30 | CCCCCCCCCCCCNc1ccc2c3c(cccc13)C(=O)N(CCCNCCN(C)C)C2=O | inactive

Tested on: HL-60
Assay: Cytotoxicity against human HL60 cells after 72 hrs by MTT assay
Assay type: functional, cell-based
Details: HL-60, 24 h, in the assay text read “after 24 hrs” for “after 72 hrs”
In short: (§3)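 MTT viability assay on HeLa, HL-60, MCF-7, MKN45 and LS174 cells. MTT (500 μg/mL) was added for 4 h at 37 °C and formazan dissolved in DMSO; A570 was read. IC50 came from linear regression; experiments were done in triplicate.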

Row | Structure (SMILES) | IC50 [µM]
31 | CCCCCCCCN1C(=O)c2cccc3c(NCCN4CCN(C)CC4)ccc(c23)C1=O | 12
32 | CCCCCCCCCCCCN1C(=O)c2cccc3c(NCCN4CCN(C)CC4)ccc(c23)C1=O | 7.05
33 | CCCCCCCCN1C(=O)c2cccc3c(NCCNCCN(C)C)ccc(c23)C1=O | 5.13
34 | CCCCCCCCCCCCNc1ccc2c3c(cccc13)C(=O)N(CCCNCCN(C)C)C2=O | 4.04

Molecular target: DNA topoisomerase 2-alpha (Homo sapiens) (UniProt P11388)
Sequence (P11388 whole entry): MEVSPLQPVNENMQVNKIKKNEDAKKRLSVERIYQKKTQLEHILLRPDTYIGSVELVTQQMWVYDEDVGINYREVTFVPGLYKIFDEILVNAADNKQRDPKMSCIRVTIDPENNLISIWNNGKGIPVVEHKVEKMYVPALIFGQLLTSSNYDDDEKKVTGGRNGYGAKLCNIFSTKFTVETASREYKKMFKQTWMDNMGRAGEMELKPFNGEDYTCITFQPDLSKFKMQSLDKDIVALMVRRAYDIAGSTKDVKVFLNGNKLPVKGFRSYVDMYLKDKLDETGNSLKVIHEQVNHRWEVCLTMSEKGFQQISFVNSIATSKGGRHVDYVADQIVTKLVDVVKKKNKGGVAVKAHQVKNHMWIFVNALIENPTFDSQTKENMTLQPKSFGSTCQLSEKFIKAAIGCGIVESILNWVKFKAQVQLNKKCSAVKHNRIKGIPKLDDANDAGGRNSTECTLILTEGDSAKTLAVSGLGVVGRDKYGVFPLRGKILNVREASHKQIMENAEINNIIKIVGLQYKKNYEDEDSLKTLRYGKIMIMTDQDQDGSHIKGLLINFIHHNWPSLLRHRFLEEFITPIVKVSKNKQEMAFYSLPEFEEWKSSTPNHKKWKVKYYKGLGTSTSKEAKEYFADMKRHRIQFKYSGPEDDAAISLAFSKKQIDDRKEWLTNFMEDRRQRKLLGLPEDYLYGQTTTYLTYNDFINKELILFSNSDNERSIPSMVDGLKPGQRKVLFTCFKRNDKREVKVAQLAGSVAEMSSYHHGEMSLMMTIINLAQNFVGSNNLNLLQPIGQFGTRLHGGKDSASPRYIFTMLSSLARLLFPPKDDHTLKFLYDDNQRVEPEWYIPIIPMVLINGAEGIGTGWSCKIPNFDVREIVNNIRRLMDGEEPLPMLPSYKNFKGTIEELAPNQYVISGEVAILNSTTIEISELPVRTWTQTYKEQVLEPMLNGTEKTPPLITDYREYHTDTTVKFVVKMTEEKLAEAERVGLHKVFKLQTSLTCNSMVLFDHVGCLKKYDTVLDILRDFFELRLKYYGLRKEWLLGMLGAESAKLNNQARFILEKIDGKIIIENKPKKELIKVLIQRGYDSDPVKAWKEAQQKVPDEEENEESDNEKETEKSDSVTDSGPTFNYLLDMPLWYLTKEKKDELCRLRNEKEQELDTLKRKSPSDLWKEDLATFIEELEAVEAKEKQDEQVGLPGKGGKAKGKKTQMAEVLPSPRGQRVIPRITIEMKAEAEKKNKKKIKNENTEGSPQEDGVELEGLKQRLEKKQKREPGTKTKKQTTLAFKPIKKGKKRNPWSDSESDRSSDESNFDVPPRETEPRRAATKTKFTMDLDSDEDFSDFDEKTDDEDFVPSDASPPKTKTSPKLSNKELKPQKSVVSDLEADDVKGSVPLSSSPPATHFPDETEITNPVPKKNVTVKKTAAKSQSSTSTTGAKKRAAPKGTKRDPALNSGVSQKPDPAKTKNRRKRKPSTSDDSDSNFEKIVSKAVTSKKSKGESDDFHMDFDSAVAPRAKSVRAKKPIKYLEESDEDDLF
Assay: Inhibition of DNA topoisomerase 2-mediated kDNA decatenation at 100 uM
Details: not given
In short: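 Cell-free topo II decatenation: 0.2 μg kDNA was incubated with HeLa-cell topo II extract and compound at 100 μM. The cleavage buffer contained 50 mM Tris-HCl pH 8.0, 120 mM KCl, 10 mM MgCl2, 1 mM ATP and 0.5 mM DTT. Reactions ran 15 min at 37 °C and were stopped with SDS. Products were resolved on 1% agarose and stained with ethidium bromide.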

Row | Structure (SMILES) | Activity
35 | CCCCCCCCN1C(=O)c2cccc3c(NCCN4CCN(C)CC4)ccc(c23)C1=O | Active
36 | CCCCCCCCCCCCN1C(=O)c2cccc3c(NCCN4CCN(C)CC4)ccc(c23)C1=O | Active
37 | CCCCCCCCN1C(=O)c2cccc3c(NCCNCCN(C)C)ccc(c23)C1=O | Active
38 | CCCCCCCCCCCCNc1ccc2c3c(cccc13)C(=O)N(CCCNCCN(C)C)C2=O | Active

Tested on: MKN-45
Assay: Cytotoxicity against human MKN45 cells after 24 hrs by MTT assay
Details: MKN-45, 24 h

Row | Structure (SMILES) | IC50 [µM]
39 | CCCCCCCCN1C(=O)c2cccc3c(NCCN4CCN(C)CC4)ccc(c23)C1=O | 17.4
40 | CCCCCCCCCCCCN1C(=O)c2cccc3c(NCCN4CCN(C)CC4)ccc(c23)C1=O | 9.28
41 | CCCCCCCCN1C(=O)c2cccc3c(NCCNCCN(C)C)ccc(c23)C1=O | 9.28
42 | CCCCCCCCCCCCNc1ccc2c3c(cccc13)C(=O)N(CCCNCCN(C)C)C2=O | 15.5

Tested on: MCF7
Assay: Cytotoxicity against human MCF7 cells after 72 hrs by MTT assay
Assay type: functional, cell-based
Details: MCF7, 24 h, in the assay text read “after 24 hrs” for “after 72 hrs”
In short: as §3

Row | Structure (SMILES) | IC50 [µM]
43 | CCCCCCCCN1C(=O)c2cccc3c(NCCN4CCN(C)CC4)ccc(c23)C1=O | 8.35
44 | CCCCCCCCCCCCN1C(=O)c2cccc3c(NCCN4CCN(C)CC4)ccc(c23)C1=O | 2.79
45 | CCCCCCCCN1C(=O)c2cccc3c(NCCNCCN(C)C)ccc(c23)C1=O | 3.76
46 | CCCCCCCCCCCCNc1ccc2c3c(cccc13)C(=O)N(CCCNCCN(C)C)C2=O | 2.56

Tested on: Nucleic Acid
Assay: Induction of conformational changes in Escherichia coli pBR322 DNA assessed as DNA relaxation at 100 uM after 2 hrs by gel electrophoresis
Assay type: nucleic-acid assay
Details: not given
In short: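 pBR322 plasmid (200 ng) was incubated with compound at 100 μM in Tris-HCl pH 7.4 for 2 h at 37 °C. Samples ran on 1% agarose and were stained with ethidium bromide; supercoiled versus relaxed forms were judged from gel migration.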

Row | Structure (SMILES) | Activity
47 | CCCCCCCCN1C(=O)c2cccc3c(NCCN4CCN(C)CC4)ccc(c23)C1=O | inactive
48 | CCCCCCCCCCCCN1C(=O)c2cccc3c(NCCN4CCN(C)CC4)ccc(c23)C1=O | inactive
49 | CCCCCCCCN1C(=O)c2cccc3c(NCCNCCN(C)C)ccc(c23)C1=O | inactive
50 | CCCCCCCCCCCCNc1ccc2c3c(cccc13)C(=O)N(CCCNCCN(C)C)C2=O | inactive

Tested on: HeLa
Assay: Induction of lysosomal membrane permeabilization in human HeLa cells assessed as acridine orange red fluorescence at 7 uM after 24 hrs by flow cytometry
Assay type: functional
Details: not given
In short: as §1

Row | Structure (SMILES) | Activity [%]
51 | CCCCCCCCN1C(=O)c2cccc3c(NCCN4CCN(C)CC4)ccc(c23)C1=O | 88.55

Tested on: HeLa
Assay: Induction of apoptosis in human HeLa cells assessed as damaged cells at IC50 concentration after 24 hrs using annexin V/propidium iodide staining by flow cytometry
Assay type: functional
Details: in the assay text read “late apoptotic cells” for “damaged cells”
In short: as §2

Row | Structure (SMILES) | Activity [%]
52 | CCCCCCCCN1C(=O)c2cccc3c(NCCN4CCN(C)CC4)ccc(c23)C1=O | 53.82
53 | CCCCCCCCCCCCN1C(=O)c2cccc3c(NCCN4CCN(C)CC4)ccc(c23)C1=O | 12.75
54 | CCCCCCCCN1C(=O)c2cccc3c(NCCNCCN(C)C)ccc(c23)C1=O | 9.82
55 | CCCCCCCCCCCCNc1ccc2c3c(cccc13)C(=O)N(CCCNCCN(C)C)C2=O | 98.89

Tested on: HeLa
Assay: Induction of apoptosis in human HeLa cells assessed as late apoptotic cells at IC50 concentration after 24 hrs using annexin V/propidium iodide staining by flow cytometry
Assay type: functional
Details: not given
In short: as §2

Row | Structure (SMILES) | Activity [%]
56 | CCCCCCCCCCCCNc1ccc2c3c(cccc13)C(=O)N(CCCNCCN(C)C)C2=O | 98.89

Tested on: HeLa
Assay: Induction of lysosomal membrane permeabilization in human HeLa cells assessed as acridine orange red fluorescence at 10 uM after 24 hrs by flow cytometry
Assay type: functional
Details: not given
In short: as §1

Row | Structure (SMILES) | Activity [%]
57 | CCCCCCCCN1C(=O)c2cccc3c(NCCN4CCN(C)CC4)ccc(c23)C1=O | 89.89
